# Assay outcomes from PubChem BioAssay.
# Compounds with a hit are over-represented: about 5.1% of the library has one in this group of screens.
# ERa SRC1 pot: ER-alpha (human) coactivator binding potentiation | P03372 | TR-FRET ERalpha-LBD/SRC-Cy5 coactivator binding, 2 h; 100 = basal binding, no effect | coactivator binding (% of control), % at 25.6 µM | 86,000 compounds, 1.3% hits | AID 639; in the data active means activity above about 200%;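 further: binding measured in presence of low estradiol as agonist stimulus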
# SF1 activator: SF-1 (human) activation. 65,000 compounds, 1.9% hits. activation, % at 10 µM. CHO-K1 Gal4-SF-1 LBD luciferase reporter; % increase over DMSO SF-1-specific signal. Q13285;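 active means activation above the mean activation of all tested compounds plus 3 SD, cut at about 50% in these data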
# Target sequence (Q13285 whole entry, looked up, the tested form may be a part): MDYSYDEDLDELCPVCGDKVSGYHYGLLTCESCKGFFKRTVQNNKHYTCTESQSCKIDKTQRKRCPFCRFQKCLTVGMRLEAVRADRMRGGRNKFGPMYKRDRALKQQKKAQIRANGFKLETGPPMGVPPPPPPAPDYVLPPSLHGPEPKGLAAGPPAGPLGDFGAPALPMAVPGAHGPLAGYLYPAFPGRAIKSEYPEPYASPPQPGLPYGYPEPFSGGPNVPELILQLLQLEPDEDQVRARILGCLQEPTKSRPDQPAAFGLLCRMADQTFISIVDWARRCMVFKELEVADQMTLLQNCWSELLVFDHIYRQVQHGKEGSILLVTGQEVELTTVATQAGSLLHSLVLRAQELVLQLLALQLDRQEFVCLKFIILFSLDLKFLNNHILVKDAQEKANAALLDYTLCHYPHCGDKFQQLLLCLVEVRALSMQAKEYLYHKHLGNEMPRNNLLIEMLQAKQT
#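 Assay system – CHO-K1 cells with Gal4–hSF-1 LBD chimera plus Gal4-driven luciferase · Quantity – 4,000 cells per well · Times – compound added 1 h post-seeding, 20 h exposure at 37 °C, 5% CO2 · Measured by – luciferase light emission · Benchmarks – DMSO and mock-transfected background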
# BAP1 inh: blocks human BAP1 ubiquitin-AMC hydrolysis | Q92560 | recombinant BAP1, Ub-AMC hydrolysis fluorescence kinetic; stronger effect = lower value | calls only at 20 µM | 72,000 compounds, 0.48% hits | AID 436;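 active means activity remaining at or below 50% of control, provided the compound also passes the data quality filters; inactive means the rest, including low values that fail the filters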
# RORA act: activators of human nuclear receptor RORA | 65,000 compounds, 1.5% hits | activation, % at 10 µM | AID 560 | P35398 | CHO-K1 Gal4-RORA LBD luciferase reporter, luminescence; percent increase over mock-subtracted basal signal;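 active means activation above the mean of all tested compounds plus 3 SD, cut at about 49% in these data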
# ERb SRC1 inh: blocks coactivator binding to human estrogen receptor beta; Q92731; TR-FRET ER-beta LBD / SRC1-Cy5 peptide binding; receptor agonist-loaded with 1 µM estradiol; inhibition, % at 25.6 µM; 86,000 compounds, 1.3% hits;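 active means compounds whose percent inhibition of the receptor-coactivator binding signal exceeds about 50% in the single-dose screen, limit read from the data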
# ERa coact inh: blocks coactivator binding to human estrogen receptor alpha | P03372 | TR-FRET ER-alpha LBD / SRC-1 peptide, estradiol-bound | inhibition, % at 25.6 µM | 86,000 compounds, 1.7% hits; in the data active means inhibition above about 50%
# Hits are given with their value; 0 = inactive; - = not tested or not shown; [ ] = another dose, or the depositor's remark.
SMILES,ERa SRC1 pot,SF1 activator,BAP1 inh,RORA act,ERb SRC1 inh,ERa coact inh
O=C(Nc1ccc2oc(-c3ccccc3)nc2c1)c1ccc2c(c1)OCCO2,0,0,-,0,0,0
c1ccc(N2CCN(c3nc4cc5c(cc4s3)OCO5)CC2)cc1,0,55,0,70,0,0
COc1ccc2c(c1OC)C(=O)N(c1nccs1)C2,0,75,0,0,0,0
O=C(Nc1cccc([N+](=O)[O-])c1)c1ccc(Br)c(S(=O)(=O)N2CCC(C(=O)O)CC2)c1,-,-,0,-,-,-
Cc1sc2ncnc(Sc3nnnn3-c3ccccc3)c2c1C,202.3[fluorescence artefact?],0,-,0,0,0
COc1ccc(C)cc1NC(=O)c1cc2cc3ccc(C)cc3nc2o1,209,0,0,0,0,0
c1ccc(CCc2nc(-c3ccccn3)no2)cc1,0,0,0,54,0,0
Cc1cc(C)c2c(=O)[nH]n(C(C)C)c2n1,295.3,0,0,0,0,0
COc1cc(/C=c2\sc3nc(-c4ccncc4)nn3c2=O)ccc1OC(C)=O,0,0,0,0,0,68
Cc1ccc(-n2ncc3c(=O)[nH]c(SCC(=O)N4CCCC4)nc32)cc1C,0,0,0,0,0,0
COc1ccc2c(Cl)c(C(=O)NCCCn3ccnc3)sc2c1Cl,276,-,-,-,0,0
Cc1cc(-c2ccccc2)nc(N2CCC(C(=O)NC(C)C)CC2)n1,0,96.8,-,66.6,0,0
CCOC(=O)c1c(NC(=O)c2ccc(F)cc2)sc(C)c1C,-,-,0,-,-,-
COc1cc(NC(=O)C(C(C)C)N2C(=O)c3ccccc3C2=O)c(OC)cc1Cl (configuration not stated),-,-,0,-,-,-
O=C(COC(=O)C1CC1)c1c[nH]c2ccccc12,0,0,0,106,0,0
CC1CC(C(F)(F)F)n2nc(C(=O)O)cc2N1 (configuration not stated),0,-,-,-,0,0
O=C(O)CC(NC(=O)c1ccccc1NC(=O)c1ccccc1)C(=O)O (configuration not stated),-,0,0,0,-,-
O=C(NCCc1ccccc1)c1cnc2sccn2c1=O,0,0,0,84,0,0
Cc1ccc(OCC(O)CN2C(=O)NC(C)(C)C2=O)cc1 (configuration not stated),0,-,-,-,0,0
Cc1ccc2nc(NC(=O)COC(=O)c3ccc(Br)o3)sc2c1,0,-,-,-,0,0
CCOC(=O)c1c(C)c(C(=O)NCCOC)c(C)n1CC,0,0,0,0,0,0
COC(=O)c1cn(NC(=O)c2cc(OC)c(OC)c(OC)c2)c(=O)c2ccccc12,0,-,-,-,0,58[fluorescence artefact?]
c1ccc(OCc2nnc3sc(C4COc5ccccc5O4)nn23)cc1 (configuration not stated),0,0,0,0,60,58
Cc1ccccc1OCC(=O)Nc1ccc2c(c1)OCO2,0,0,0,0,0,0
Cn1c(SCC(=O)n2c3c(c4ccccc42)CCCC3)nnc1-c1ccccc1,0,-,-,-,0,0
SMILES,ERa SRC1 pot,SF1 activator,BAP1 inh,RORA act,ERb SRC1 inh,ERa coact inh
O=C(Nc1ccc(-c2nc3cc(NC(=O)C4CCCCC4)ccc3o2)cc1)C1CCCCC1,-,-,0,-,-,-
Cc1ccc(CCNC(=O)c2coc3nc4ccccc4nc23)cc1,290[fluorescence artefact?],0,-,0,0,0
CCOC(=O)N1CCC(NC(=O)c2cccc3c2C(=O)N(c2ccc(OC)cc2)C3)CC1,0,0,0,0,52,72[fluorescence artefact?]
Cc1cc(C(F)(F)F)c2c(N)c(C(=O)Nc3cc(C)on3)sc2n1,214[fluorescence artefact?],0,0,0,0,0
COc1ccc(C2C(C(=O)OCCOc3ccccc3)=C(C)NC3=C2C(=O)CCC3)cc1OC (configuration not stated),-,-,0,-,-,-
CN(CCNC(=O)c1cc2c(=O)n(C)c3ccccc3c2n1C)Cc1ccccc1,0,0,0,0,0,0
Cc1sc(NC(=O)CSc2nnc3scc(-c4ccccc4)n23)c(C#N)c1C,224[fluorescence artefact?],0,0,0,0,0
CCC1(CC)NC(=O)N(CC(=O)Nc2sc3c(c2C(N)=O)CCC3)C1=O,0,0,0,0,73.7[fluorescence artefact?],84.3
CN1C(=O)C(C)(C)N(Cc2ccccc2)c2ccccc21,-,-,0,-,-,-
Cc1ccc(C)c(-c2nc3ccc(N)cc3[nH]2)c1,0,0,0,0,0,0
